pIC50: −log10 of the molar value.
Tests used:
RAW264.7 = assay: Antiinflammatory activity in mouse RAW264.7 cells assessed as inhibition of LPS-induced nitric oxide release pretreated for 15 mins before LPS challenge measured after 24 hrs by Griess method; type: functional, cell-based
How it was run: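 RAW 264.7 cells pre-incubated 15 min with compound (1–25 range in the table; 1, 5, 10, 25, 50 for dose-response) or DMSO vehicle, then LPS 250 ng/ml for 24 h. Nitrite in supernatant measured by Griess reagent, absorbance at 548 nm against NaNO2 standard. IC50 is the concentration giving 50% inhibition of NO release. Means ± SD of three independent experiments in triplicate.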

[1] = Cytotoxicity against LPS-stimulated mouse RAW264.7 cells assessed as cell viability at 1 to 25 uM pretreated for 15 mins before LPS challenge measured after 24 hrs by MTT assay; type: cell-based; conditions: LPS-stimulated RAW264.7 cells, read-out: Activity
How it was run: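 RAW 264.7 cells plated at 10⁵ cells/well, treated with compound at 1–25 in the presence of LPS 250 ng/ml for 24 h. MTT then added for 4 h at 37 °C, formazan extracted in DMSO, absorbance read at 540 nm. Viability expressed relative to untreated controls. Triplicate wells, at least three independent experiments.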

SMILES	pIC50 (RAW264.7)	inhibition (RAW264.7)	viability at 24 h, up to 25 µM [1] [%]
C=C1[C@@H]2CC[C@H]3[C@]4(C)CCC[C@@](C)(C(=O)OC)[C@H]4CC[C@]3(C2)[C@H]1O	5.30	Dose-dependent effect	97
COC(=O)[C@]1(C)CCC[C@@]2(C)[C@@H]3CC[C@@H]4C[C@]3(C=C4/C=N/O)CC[C@@H]21	< 4.60		99
C=C1C[C@@]23CC[C@@H]4[C@](C)(C(=O)OCc5ccccc5)CCC[C@@]4(C)C2=CC[C@@H]1C3 [GRANDIFLORENIC ACID BENZYL ESTER]	< 4.60		23
C=C1[C@@H]2CC=C3[C@@](CC[C@@H]4[C@](C)(C(=O)OC)CCC[C@@]34C)(C2)[C@H]1O	< 4.60		67
C=C1C[C@@]23CC[C@@H]4[C@](C)(CO)CCC[C@@]4(C)C2=CC[C@@H]1C3	< 4.60		50
C=C1C[C@@]23CC[C@H]4[C@@](C)(CCC[C@@]4(C)C(=O)OC[Si](C)(C)C)[C@@H]2CC[C@@H]1C3	< 4.60		95
C[C@@]12CCC[C@@](C)(C(=O)OC[Si](C)(C)C)[C@H]1CC[C@]13CC(=O)O[C@H](CC[C@H]12)C3	5.30	Dose-dependent effect	95
COC(=O)[C@]1(C)CCC[C@@]2(C)C3=CC[C@@H]4C[C@]3(C=C4C=O)CC[C@H]12	4.60		18
COC(=O)[C@]1(C)CCC[C@@]2(C)[C@@H]3CC[C@@H]4C[C@@]3(CC[C@@H]21)C[C@@]4(O)CO	5.30		69
C=C1C[C@@]23CC[C@H]4[C@@](C)(CCC[C@@]4(C)C(=O)OC)[C@@H]2CC[C@@H]1C3 [KAURENOIC ACID METHYL ESTER]	4.60		90
COC(=O)[C@]1(C)CCC[C@@]2(C)[C@@H]3CC[C@@H]4C[C@@]3(CC[C@@H]21)[C@@H](O)C4=O	< 4.60		95
COC(=O)[C@]1(C)CCCC2(C)[C@@H]3CC[C@@H]4C[C@@]3(CC[C@@H]21)C[C@@]41CO1 (stereo partly specified)	< 4.60		66
C[C@@]12CCC[C@@](C)(C(=O)OCc3ccccc3)[C@H]1CC[C@]13CC(=O)O[C@H](CC[C@H]12)C3	< 4.60		50
C=C1C[C@@]23CC[C@@H]4[C@](C)(CO)CCC[C@@]4(C)[C@@H]2CC[C@@H]1C3	5.00		80
C=C1C[C@@]23CC[C@@H]4[C@](C)(COC(C)=O)CCC[C@@]4(C)[C@@H]2CC[C@@H]1C3	4.92		99
COC(=O)[C@]1(C)CCC[C@@]2(C)[C@@H]3CC[C@@H]4C[C@@]3(CC[C@@H]21)C[C@H]4C=O	< 4.60		90
COC(=O)[C@]1(C)CCC[C@@]2(C)C3=CC[C@@H]4C[C@@]3(CC[C@H]12)C[C@]4(O)CO	< 4.60		35
C[C@@]1(CO)CCC[C@]2(C)[C@@H]1CC[C@@]13C[C@@H](CC[C@H]12)[C@@](C)(O)C3	< 4.60		95
COC(=O)[C@]1(C)CCC[C@@]2(C)[C@@H]3CC[C@@H]4C[C@@]3(CC[C@@H]21)C[C@]41COS(=O)O1 (stereo partly specified)	< 4.60		60
COC(=O)[C@]1(C)CCC[C@@]2(C)[C@@H]3CC[C@@H]4C[C@]3(C=C4C=O)CC[C@@H]21	5.30		76
COC(=O)[C@]1(C)CCC[C@@]2(C)[C@@H]3CC[C@@H]4C[C@@]3(CC[C@@H]21)C[C@]4(C)OC	< 4.60		90
C=C1C[C@@]23CC[C@@H]4[C@](C)(COC(C)=O)CCC[C@@]4(C)C2=CC[C@@H]1C3	5.00		90
C=C1C[C@@]23CC[C@@H]4[C@](C)(COS(=O)OC[C@]5(C)CCC[C@]6(C)[C@@H]5CC[C@]57CC(=C)[C@H](CC[C@H]56)C7)CCC[C@@]4(C)[C@@H]2CC[C@@H]1C3	< 4.60		99
COC(=O)[C@]1(C)CCC[C@@]2(C)[C@@H]3CC[C@@H]4C[C@@]3(CC[C@@H]21)C[C@H]4/C=N/O	< 4.60		25
C=C1C[C@@]23CC[C@H]4[C@@](C)(CCC[C@@]4(C)C(=O)O)[C@@H]2CCC1C3 (single isomer, unassigned) [KAURENOIC ACID]	< 4.60		70

SMILES	pIC50 (RAW264.7)	inhibition (RAW264.7)	viability at 24 h, up to 25 µM [1] [%]
C=C1C(=O)[C@@]23CC[C@@H]4[C@](C)(C(=O)OC)CCC[C@@]4(C)C2=CC[C@@H]1C3	5.00		50
COC(=O)[C@]1(C)CCC[C@@]2(C)C3=CC[C@@H]4C[C@@]3(CC[C@H]12)C[C@H]4C	< 4.60		95
C[C@@]12CCC[C@@](C)(C(=O)OCc3ccccc3)[C@H]1CC[C@]13CC(=O)[C@H](CC[C@H]12)C3	4.92		95
COC(=O)[C@]1(C)CCC[C@@]2(C)[C@@H]3CC[C@@H]4C[C@@]3(CC[C@@H]21)C[C@]4(C)O	4.60		52
C=C1[C@@H]2CC[C@H]3[C@]4(C)CCC[C@@](C)(C(=O)Nc5ccccc5)[C@H]4CC[C@]3(C2)[C@H]1OC(C)=O	< 4.60		85
COC(=O)[C@]1(C)CCCC2(C)[C@@H]3CC[C@@H]4C[C@@]3(CC[C@@H]21)C[C@]41CO1 (stereo partly specified)	< 4.60		90
C=C1C(=O)[C@@]23CC[C@H]4[C@@](C)(CCC[C@@]4(C)C(=O)OC)[C@@H]2CC[C@@H]1C3	5.40		32
COC(=O)[C@]1(C)CCC[C@@]2(C)[C@@H]3CC[C@@H]4C[C@@]3(CC[C@@H]21)CC4=O	< 4.60		98
C=C1C[C@@]23CC[C@@H]4C(C)(C(=O)O)CCC[C@@]4(C)C2=CC[C@@H]1C3 (stereo partly specified)	4.82		90
COC(=O)[C@]1(C)CCC[C@@]2(C)[C@@H]3CC[C@@H]4C[C@@]3(CC[C@@H]21)[C@H]1O[C@@]41C	4.85		95
C=C1C[C@@]23CC[C@@H]4[C@](C)(C(=O)OC)CCC[C@@]4(C)C2=CC[C@@H]1C3 [GRANDIFLORENIC ACID METHYL ESTER]	5.30	Dose-dependent effect	100
C=C1C[C@@]23CC[C@H]4[C@@](C)(CCC[C@@]4(C)C(=O)OCc4ccccc4)[C@@H]2CC[C@@H]1C3 [KAURENOIC ACID BENZYL ESTER]	< 4.60		46
C=C1[C@@H]2CC[C@H]3[C@]4(C)CCC[C@@](C)(C(=O)O)[C@H]4CC[C@]3(C2)[C@H]1O	< 4.60		100
COC(=O)[C@]1(C)CCC[C@@]2(C)[C@@H]3CC[C@@H]4C[C@@]3(CC[C@@H]21)C[C@@]41COS(=O)O1 (stereo partly specified)	4.77		95
COC(=O)[C@]1(C)CCC[C@]2(C)[C@@H]1CC[C@@]13C[C@@H](C[C@@H]4O[C@@]412)[C@]1(CO1)C3	< 4.60		99
COC(=O)[C@]1(C)CCC[C@@]2(C)[C@@H]3CC[C@@H]4C[C@@]3(CC[C@@H]21)[C@@H](OC(C)=O)C4=O	< 4.60		99
COC(=O)[C@]1(C)CCC[C@@]2(C)C3=CC[C@@H]4C[C@@]3(CC[C@H]12)C[C@]4(O)COC(=O)c1ccco1	5.00		99
COC(=O)[C@]1(C)CCC[C@@]2(C)[C@@H]3CC[C@@H]4C[C@]3(C=C4C)CC[C@@H]21	< 4.60		100
COC(=O)[C@]1(C)CCC[C@@]2(C)[C@@H]3CC[C@@H]4C[C@@]3(CC[C@@H]21)C(=O)OC4=O	< 4.60		95
COC(=O)[C@]1(C)CCC[C@@]2(C)[C@@H]3CC[C@@H]4C[C@@]3(CC[C@@H]21)C[C@]4(C)Cl	< 4.60		82
C=C1[C@@H]2CC=C3[C@@](CC[C@@H]4[C@](C)(C(=O)OC)CCC[C@@]34C)(C2)[C@H]1OC(C)=O	< 4.60		50
COC(=O)[C@]1(C)CCC[C@@]2(C)[C@@H]3CC[C@@H]4C[C@@]3(CC[C@@H]21)C(=O)[C@@]41CCN=N1	< 4.60		48
COC(=O)[C@]1(C)CCC[C@@]2(C)[C@@H]3CC[C@@H]4C[C@@]3(CC[C@@H]21)C[C@H]4C [DIHYDRO KAURENOIC ACID METHYL ESTER]	< 4.60		72
C=C1[C@H]2CC3=C([C@H](C2)[C@@H]1O)[C@]1(C)CCC[C@@](C)(C(=O)OC)[C@H]1CC3	< 4.60		30
